Experimental data reported in ChEMBL document CHEMBL5523690, “Synergistic effect of tryptamine-urea derivatives to overcome the chromosomally-mediated colistin resistance in Klebsiella pneumoniae” (Bioorg Med Chem, 2024).

Legend:
Format in all cases: functional
Escherichia coli [1] = assay: Antibacterial activity against Escherichia coli ATCC25922 assessed as inhibition of visible bacterial growth measured after 20 hrs under aerobic condition by two fold serial dilution assay
How it was run: (§1)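 Broth microdilution following EUCAST. Compound was tested at final well concentrations of 0.25–128 µg/mL against 5.10^5 CFU/mL inoculum, incubated 20 h at 37 °C aerobically. MIC was taken as the lowest concentration with no visible growth. There were three independent experiments per strain.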

Escherichia coli [2] = assay: Colistin adjuvant activity against colistin-resistant Escherichia coli A50 assessed as antibacterial effect by measuring colistin MIC incubated for 24 hrs under aerobic condition by two fold serial dilution method
Escherichia coli [3] = assay: Colistin adjuvant activity against colistin-resistant Escherichia coli A50 assessed as colistin MIC by measuring potentiation fold incubated for 24 hrs under aerobic condition by two fold serial dilution method relative to colistin alone
Klebsiella pneumoniae [4] = assay: Colistin adjuvant activity against colistin-resistant Klebsiella pneumoniae BA03057 assessed as antibacterial effect by measuring colistin MIC incubated for 24 hrs under aerobic condition by two fold serial dilution method
Klebsiella pneumoniae [5] = assay: Synergistic antibacterial activity against Klebsiella pneumoniae BA03057 assessed as fractional inhibitory concentration index incubated for 24 hrs under aerobic condition in presence of colistin by checkerboard assay
How it was run: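 Checkerboard against KP BA03057 at 5.10^5 CFU/mL. Colistin was two-fold diluted 0–64 µg/mL across compound two-fold diluted 0–100 µM. Plates were incubated 24 h at 37 °C aerobically and absorbance read at 600 nm. FICI = MIC(compound, combined)/MIC(compound alone) + MIC(colistin, combined)/MIC(colistin alone), with synergy at FICI < 0.5. Plates were run in duplicate.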

Klebsiella pneumoniae [6] = assay: Antibacterial activity against chromosomally-mediated resistant Klebsiella pneumoniae BA03057 assessed as inhibition of visible bacterial growth measured after 20 hrs under aerobic condition by two fold serial dilution assay
Pseudomonas aeruginosa [7] = assay: Antibacterial activity against chromosomally-mediated colistin resistant Pseudomonas aeruginosa 1002 assessed as inhibition of visible bacterial growth measured after 20 hrs under aerobic condition by two fold serial dilution assay
Escherichia coli [8] = assay: Antibacterial activity against colistin resistant Escherichia coli NTCC 13846 harboring mcr-1 gene assessed as inhibition of visible bacterial growth measured after 20 hrs under aerobic condition by two fold serial dilution assay
Pseudomonas aeruginosa [9] = assay: Antibacterial activity against chromosomally-mediated colistin resistant Pseudomonas aeruginosa 15080 assessed as inhibition of visible bacterial growth measured after 20 hrs under aerobic condition by two fold serial dilution assay
Pseudomonas aeruginosa [10] = assay: Antibacterial activity against Pseudomonas aeruginosa ATCC27853 assessed as inhibition of visible bacterial growth measured after 20 hrs under aerobic condition by two fold serial dilution assay; how it was run: as §1
Klebsiella pneumoniae [11] = assay: Colistin adjuvant activity against colistin-resistant Klebsiella pneumoniae BA03057 assessed as colistin MIC by measuring potentiation fold incubated for 24 hrs under aerobic condition by two fold serial dilution method relative to colistin alone
Klebsiella pneumoniae [12] = assay: Antibacterial activity against Klebsiella pneumoniae ATCC700603 assessed as inhibition of visible bacterial growth measured after 20 hrs under aerobic condition by two fold serial dilution assay; how it was run: as §1
Escherichia coli [13] = assay: Antibacterial activity against colistin resistant Escherichia coli A50 harboring mcr-1 gene assessed as inhibition of visible bacterial growth measured after 20 hrs under aerobic condition by two fold serial dilution assay
Pseudomonas aeruginosa [14] = assay: Antibacterial activity against chromosomally-mediated colistin resistant Pseudomonas aeruginosa 10039 assessed as inhibition of visible bacterial growth measured after 20 hrs under aerobic condition by two fold serial dilution assay

| Compound | MIC (Escherichia coli [1]) [mg/L] | MIC (Escherichia coli [2]) [mg/L] | fold change (FC) (Escherichia coli [3]) | MIC (Klebsiella pneumoniae [4]) [mg/L] | fractional inhibitory concentration index (FICI) (Klebsiella pneumoniae [5]) | MIC (Klebsiella pneumoniae [6]) [mg/L] | MIC (Pseudomonas aeruginosa [7]) [mg/L] | MIC (Escherichia coli [8]) [mg/L] | MIC (Pseudomonas aeruginosa [9]) [mg/L] | MIC (Pseudomonas aeruginosa [10]) [mg/L] | fold change (FC) (Klebsiella pneumoniae [11]) | MIC (Klebsiella pneumoniae [12]) [mg/L] | MIC (Escherichia coli [13]) [mg/L] | MIC (Pseudomonas aeruginosa [14]) [mg/L] |
| --- | --- | --- | --- | --- | --- | --- | --- | --- | --- | --- | --- | --- | --- | --- |
| O=C(NCCc1c[nH]c2ccccc12)Nc1ccc(Cl)cc1 | > 128 | 4 | 0.5 | 4 | 0.276 | > 128 | > 128 | > 128 | > 128 | > 128 | 0.062 | > 128 | > 128 | > 128 |
| O=C(NCCc1c[nH]c2ccccc12)Nc1cccc(Br)c1 | > 128 | 8 | 1 | 8 | – | > 128 | > 128 | > 128 | > 128 | > 128 | 0.125 | > 128 | > 128 | > 128 |
| CCCNC(=O)NCCc1c[nH]c2ccccc12 | > 128 | 4 | 0.5 | 8 | – | > 128 | > 128 | > 128 | > 128 | > 128 | 0.125 | > 128 | > 128 | > 128 |
| O=C(NCCc1c[nH]c2ccccc12)Nc1ccccc1Cl | > 128 | 8 | 1 | 8 | – | > 128 | > 128 | > 128 | > 128 | > 128 | 0.125 | > 128 | > 128 | > 128 |
| COLISTIN | 0.25 | – | – | – | – | 64 | 2 | 2 | 2 | 2 | – | 0.5 | 8 | 4 |
| O=C(NCCc1c[nH]c2ccccc12)Nc1ccc(Br)cc1 | > 128 | 2 | 0.25 | 8 | – | > 128 | > 128 | > 128 | > 128 | > 128 | 0.125 | > 128 | > 128 | > 128 |
| O=C(NCCc1c[nH]c2ccccc12)Nc1ccc(F)cc1 | > 128 | 4 | 0.5 | 8 | – | > 128 | > 128 | > 128 | > 128 | > 128 | 0.125 | > 128 | > 128 | > 128 |
| COc1ccc(NC(=O)NCCc2c[nH]c3ccccc23)cc1 | > 128 | 4 | 0.5 | 16 | – | > 128 | > 128 | > 128 | > 128 | > 128 | 0.25 | > 128 | > 128 | > 128 |
| O=C(NCCc1c[nH]c2ccccc12)Nc1cccc(Cl)c1 | > 128 | 8 | 1 | 2 | 0.062 | > 128 | > 128 | > 128 | > 128 | > 128 | 0.031 | > 128 | > 128 | > 128 |
| CC(C)(C)NC(=O)NCCc1c[nH]c2ccccc12 | > 128 | 8 | 1 | 8 | – | > 128 | > 128 | > 128 | > 128 | > 128 | 0.125 | > 128 | > 128 | > 128 |
| O=C(NCCc1c[nH]c2ccccc12)Nc1ccccc1 | > 128 | 8 | 1 | 8 | – | > 128 | > 128 | > 128 | > 128 | > 128 | 0.125 | > 128 | > 128 | > 128 |
| CC(C)c1ccc(NC(=O)NCCc2c[nH]c3ccccc23)cc1 | > 128 | 4 | 0.5 | 16 | – | > 128 | > 128 | > 128 | > 128 | > 128 | 0.25 | > 128 | > 128 | > 128 |
| O=C(NCCc1c[nH]c2ccccc12)Nc1ccc(C(F)(F)F)cc1 | > 128 | 8 | 1 | 2 | 0.167 | > 128 | > 128 | > 128 | > 128 | > 128 | 0.031 | > 128 | > 128 | > 128 |
| Cc1ccc(NC(=O)NCCc2c[nH]c3ccccc23)cc1 | > 128 | 4 | 0.5 | 8 | – | > 128 | > 128 | > 128 | > 128 | > 128 | 0.125 | > 128 | > 128 | > 128 |
| O=C(NCCc1c[nH]c2ccccc12)NCc1ccccc1 | > 128 | 4 | 0.5 | 8 | – | > 128 | > 128 | > 128 | > 128 | > 128 | 0.125 | > 128 | > 128 | > 128 |
| O=C(NCCc1c[nH]c2ccccc12)Nc1ccccc1F | > 128 | 8 | 1 | 8 | – | > 128 | > 128 | > 128 | > 128 | > 128 | 0.125 | > 128 | > 128 | > 128 |
| O=C(NCCc1c[nH]c2ccccc12)Nc1ccccc1Br | > 128 | 4 | 0.5 | 2 | 0.31 | > 128 | > 128 | > 128 | > 128 | > 128 | 0.031 | > 128 | > 128 | > 128 |
| O=C(NCCc1c[nH]c2ccccc12)Nc1cc(Cl)cc(Cl)c1 | > 128 | 2 | 0.25 | 2 | – | > 128 | > 128 | > 128 | > 128 | > 128 | 0.031 | > 128 | > 128 | > 128 |
| CCCCCCNC(=O)NCCc1c[nH]c2ccccc12 | > 128 | 4 | 0.5 | 2 | 0.143 | > 128 | > 128 | > 128 | > 128 | > 128 | 0.031 | > 128 | > 128 | > 128 |
